{"source": "ChEMBL document CHEMBL1157161", "about": "“N-1H-benzimidazol-5-ylbenzenesulfonamide derivatives as potent hPXR agonists” (Bioorg Med Chem, 2008)", "key": {"[1]": {"target": "T1, Nuclear receptor subfamily 1 group I member 2 (Homo sapiens, UniProt O75469)", "T1 sequence (O75469 whole entry)": "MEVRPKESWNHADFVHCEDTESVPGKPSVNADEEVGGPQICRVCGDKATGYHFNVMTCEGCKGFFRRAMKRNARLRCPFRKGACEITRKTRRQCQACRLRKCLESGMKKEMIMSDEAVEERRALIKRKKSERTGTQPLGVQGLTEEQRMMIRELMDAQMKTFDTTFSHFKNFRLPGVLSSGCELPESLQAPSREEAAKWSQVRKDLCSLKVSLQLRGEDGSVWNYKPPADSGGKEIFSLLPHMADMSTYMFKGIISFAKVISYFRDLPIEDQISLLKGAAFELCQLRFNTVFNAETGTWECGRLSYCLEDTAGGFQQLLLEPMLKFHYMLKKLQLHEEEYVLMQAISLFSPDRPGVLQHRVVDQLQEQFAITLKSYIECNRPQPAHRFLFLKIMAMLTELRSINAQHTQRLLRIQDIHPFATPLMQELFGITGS", "experiment": "Agonist activity at human pregnane X receptor expressed in HGPXR reporter cells", "type": "functional, cell-based"}, "Hepatocyte [2]": {"test_system": "Hepatocyte", "experiment": "Induction of CYP3A4 mRNA expression in human hepatocyte FT268 at 1 uM after 24 hrs by RT-PCR relative to control", "type": "functional", "procedure,_shortened": "(§1)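 Primary adult human hepatocytes from lobectomy segments, plated on collagen in Williams' E/Ham's F-12 (1:1) defined medium; 24 h exposure begun 48 h after plating, vehicle DMSO 0.1%. Total RNA extracted with TRIzol, cDNA from 1 µg using random hexamers (42 °C, 60 min). Target mRNA quantified by real-time PCR in duplicates, comparative Ct method. Result given as fold induction over DMSO-treated cells ± standard error.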"}, "Hepatocyte [3]": {"test_system": "Hepatocyte", "experiment": "Induction of […] mRNA expression in human hepatocyte FT268 at 1 uM after 24 hrs by RT-PCR relative to control", "type": "functional", "procedure,_shortened": "as §1"}, "Hepatocyte [4]": {"test_system": "Hepatocyte", "experiment": "Induction of CYP3A4 mRNA expression in human hepatocyte FT269 at 1 uM after 24 hrs by RT-PCR relative to control", "type": "functional", "procedure,_shortened": "as §1"}, "Hepatocyte [5]": {"test_system": "Hepatocyte", "experiment": "Induction of […] mRNA expression in human hepatocyte FT269 at 1 uM after 24 hrs by RT-PCR relative to control", "type": "functional", "procedure,_shortened": "as §1"}, "Hepatocyte [6]": {"test_system": "Hepatocyte", "experiment": "Induction of CYP3A4 mRNA expression in human hepatocyte FT271 at 1 uM after 24 hrs by RT-PCR relative to control", "type": "functional", "procedure,_shortened": "as §1"}, "Hepatocyte [7]": {"test_system": "Hepatocyte", "experiment": "Induction of […] mRNA expression in human hepatocyte FT271 at 1 uM after 24 hrs by RT-PCR relative to control", "type": "functional", "procedure,_shortened": "as §1"}, "Hepatocyte [8]": {"test_system": "Hepatocyte", "experiment": "Induction of CYP3A4 mRNA expression in human hepatocyte FT272 at 1 uM after 24 hrs by RT-PCR relative to control", "type": "functional", "procedure,_shortened": "as §1"}, "Hepatocyte [9]": {"test_system": "Hepatocyte", "experiment": "Induction of […] mRNA expression in human hepatocyte FT272 at 1 uM after 24 hrs by RT-PCR relative to control", "type": "functional", "procedure,_shortened": "as §1"}, "[10]": {"target": "T1, Nuclear receptor subfamily 1 group I member 2", "experiment": "Protection of human pregnane X receptor against proteolytic digestion in presence of trypsin"}}, "data": [{"smiles": "O=S(=O)(Nc1ccc2c(c1)ncn2Cc1ccccc1)c1cccc2ccccc12", "values": [{"measurement": "EC50", "setting": "[1]", "result": 20, "unit": "nM"}]}, {"smiles": "O=[N+]([O-])c1ccccc1CS(=O)(=O)Nc1ccc2c(c1)ncn2Cc1ccccc1", "values": [{"measurement": "EC50", "setting": "[1]", "result": 428, "unit": "nM"}]}, {"smiles": "O=[N+]([O-])c1ccccc1S(=O)(=O)Nc1ccc2c(c1)ncn2Cc1ccccc1", "values": [{"measurement": "EC50", "setting": "[1]", "result": 271, "unit": "nM"}]}, {"smiles": "O=[N+]([O-])c1ccc(S(=O)(=O)Nc2ccc3c(c2)ncn3Cc2ccccc2)cc1", "values": [{"measurement": "EC50", "setting": "[1]", "result": 336, "unit": "nM"}]}, {"smiles": "O=S(=O)(Cc1ccccc1Cl)Nc1ccc2ncn(Cc3ccccc3)c2c1", "values": [{"measurement": "EC50", "setting": "[1]", "result": 376, "unit": "nM"}]}, {"smiles": "O=S(=O)(Nc1ccc2ncn(Cc3ccccc3)c2c1)c1ccccc1Cl", "values": [{"measurement": "EC50", "setting": "[1]", "result": 340, "unit": "nM"}]}, {"smiles": "O=C(Nc1ccc2c(c1)ncn2Cc1ccccc1)Nc1ccccc1Cl", "values": [{"measurement": "EC50", "setting": "[1]", "result": 1480, "unit": "nM"}]}, {"smiles": "O=S(=O)(Nc1ccc2c(c1)ncn2-c1ccc2ccccc2c1)c1ccccc1Cl", "values": [{"measurement": "EC50", "setting": "[1]", "result": 385, "unit": "nM"}]}, {"smiles": "CCOP(=O)(OCC)C(=Cc1cc(C(C)(C)C)c(O)c(C(C)(C)C)c1)P(=O)(OCC)OCC", "values": [{"measurement": "Ratio", "setting": "Hepatocyte [2]", "result": 4.02}, {"measurement": "Ratio", "setting": "Hepatocyte [3]", "result": 3.26}, {"measurement": "Ratio", "setting": "Hepatocyte [4]", "result": 10.9}, {"measurement": "Ratio", "setting": "Hepatocyte [5]", "result": 3.74}, {"measurement": "Ratio", "setting": "Hepatocyte [6]", "result": 11.84}, {"measurement": "Ratio", "setting": "Hepatocyte [7]", "result": 2}, {"measurement": "Ratio", "setting": "Hepatocyte [8]", "result": 24.01}, {"measurement": "Ratio", "setting": "Hepatocyte [9]", "result": 3.91}]}, {"smiles": "O=C(Nc1ccc2c(c1)ncn2Cc1ccccc1)Nc1ccccc1[N+](=O)[O-]", "values": [{"measurement": "EC50", "setting": "[1]", "result": "> 5000", "unit": "nM"}]}, {"smiles": "O=S(=O)(Nc1ccc2c(c1)ncn2Cc1ccccc1)c1ccc(-c2ccccc2)cc1", "values": [{"measurement": "EC50", "setting": "[1]", "result": 388, "unit": "nM"}]}, {"smiles": "Cc1c(C)c(C)c(S(=O)(=O)Nc2ccc3c(c2)ncn3Cc2ccccc2)c(C)c1C", "values": [{"measurement": "EC50", "setting": "[1]", "result": 0.7, "unit": "nM"}, {"measurement": "EC50", "setting": "[10]", "result": 8.04, "unit": "nM"}, {"measurement": "Ratio", "setting": "Hepatocyte [4]", "result": 29.02}, {"measurement": "Ratio", "setting": "Hepatocyte [5]", "result": 14.89}, {"measurement": "Ratio", "setting": "Hepatocyte [6]", "result": 14.91}, {"measurement": "Ratio", "setting": "Hepatocyte [7]", "result": 4.86}, {"measurement": "Ratio", "setting": "Hepatocyte [8]", "result": 32.59}, {"measurement": "Ratio", "setting": "Hepatocyte [9]", "result": 11.41}]}, {"smiles": "CC(C)(C)c1ccc(S(=O)(=O)Nc2ccc3c(c2)ncn3Cc2ccccc2)cc1", "values": [{"measurement": "EC50", "setting": "[1]", "result": 42, "unit": "nM"}]}, {"smiles": "Cc1cc(C)cc(S(=O)(=O)Nc2ccc3c(c2)ncn3Cc2ccccc2)c1", "values": [{"measurement": "EC50", "setting": "[1]", "result": 33, "unit": "nM"}]}, {"smiles": "Cc1cc(C)c(S(=O)(=O)Nc2ccc3c(c2)ncn3Cc2ccccc2)c(C)c1", "values": [{"measurement": "EC50", "setting": "[1]", "result": 1.5, "unit": "nM"}, {"measurement": "EC50", "setting": "[10]", "result": 8.05, "unit": "nM"}, {"measurement": "Ratio", "setting": "Hepatocyte [6]", "result": 15.58}, {"measurement": "Ratio", "setting": "Hepatocyte [7]", "result": 1.89}, {"measurement": "Ratio", "setting": "Hepatocyte [8]", "result": 31.68}, {"measurement": "Ratio", "setting": "Hepatocyte [9]", "result": 7.55}]}, {"smiles": "O=C(Cc1ccccc1Cl)Nc1ccc2c(c1)ncn2Cc1ccccc1", "values": [{"measurement": "EC50", "setting": "[1]", "result": 515, "unit": "nM"}]}, {"smiles": "O=C(Cc1cccc2ccccc12)Nc1ccc2c(c1)ncn2Cc1ccccc1", "values": [{"measurement": "EC50", "setting": "[1]", "result": 217, "unit": "nM"}]}, {"smiles": "O=C(Cc1ccc2ccccc2c1)Nc1ccc2c(c1)ncn2Cc1ccccc1", "values": [{"measurement": "EC50", "setting": "[1]", "result": "> 5000", "unit": "nM"}]}, {"smiles": "O=S(=O)(Nc1ccc2c(c1)ncn2Cc1ccccc1)c1ccccc1Br", "values": [{"measurement": "EC50", "setting": "[1]", "result": 20, "unit": "nM"}]}, {"smiles": "CCCCCCn1cnc2cc(NS(=O)(=O)c3ccccc3Cl)ccc21", "values": [{"measurement": "EC50", "setting": "[1]", "result": 55, "unit": "nM"}]}, {"smiles": "CCCCCCn1cnc2cc(NS(=O)(=O)c3c(C)c(C)c(C)c(C)c3C)ccc21", "values": [{"measurement": "EC50", "setting": "[1]", "result": 13, "unit": "nM"}]}, {"smiles": "O=S(=O)(Nc1ccc2c(c1)ncn2Cc1ccccc1)c1ccccc1Cl", "values": [{"measurement": "EC50", "setting": "[1]", "result": 23, "unit": "nM"}, {"measurement": "EC50", "setting": "[10]", "result": 157, "unit": "nM"}, {"measurement": "Ratio", "setting": "Hepatocyte [2]", "result": 7.23}, {"measurement": "Ratio", "setting": "Hepatocyte [3]", "result": 3.02}, {"measurement": "Ratio", "setting": "Hepatocyte [4]", "result": 17.04}, {"measurement": "Ratio", "setting": "Hepatocyte [5]", "result": 10.46}, {"measurement": "Ratio", "setting": "Hepatocyte [6]", "result": 9.97}, {"measurement": "Ratio", "setting": "Hepatocyte [7]", "result": 3.05}, {"measurement": "Ratio", "setting": "Hepatocyte [8]", "result": 36.06}, {"measurement": "Ratio", "setting": "Hepatocyte [9]", "result": 11.83}]}, {"smiles": "O=S(=O)(Cc1ccccc1Cl)Nc1ccc2c(ccn2Cc2ccccc2)c1", "values": [{"measurement": "EC50", "setting": "[1]", "result": 197, "unit": "nM"}]}, {"smiles": "Cc1c(C)c(C)c(S(=O)(=O)Nc2ccc3c(c2)ncn3-c2ccc3ccccc3c2)c(C)c1C", "values": [{"measurement": "EC50", "setting": "[1]", "result": 55, "unit": "nM"}]}, {"smiles": "O=S(=O)(Cc1ccccc1Cl)Nc1ccc2c(c1)ncn2Cc1ccccc1", "values": [{"measurement": "EC50", "setting": "[1]", "result": 176, "unit": "nM"}]}, {"smiles": "O=S(=O)(Nc1ccc2c(c1)ncn2Cc1ccccc1)c1ccc2ccccc2c1", "values": [{"measurement": "EC50", "setting": "[1]", "result": 51, "unit": "nM"}]}, {"smiles": "O=S(=O)(Nc1ccc2c(c1)ncn2Cc1ccccc1)c1ccccc1F", "values": [{"measurement": "EC50", "setting": "[1]", "result": 101, "unit": "nM"}]}, {"smiles": "CCCc1ccc(S(=O)(=O)Nc2ccc3c(c2)ncn3Cc2ccccc2)cc1", "values": [{"measurement": "EC50", "setting": "[1]", "result": 52, "unit": "nM"}]}, {"smiles": "Cc1ccccc1S(=O)(=O)Nc1ccc2c(c1)ncn2Cc1ccccc1", "values": [{"measurement": "EC50", "setting": "[1]", "result": 45, "unit": "nM"}]}, {"smiles": "O=C(Nc1ccc2c(c1)ncn2Cc1ccccc1)Nc1cccc2ccccc12", "values": [{"measurement": "EC50", "setting": "[1]", "result": "> 5000", "unit": "nM"}]}, {"smiles": "CC(c1ccccc1)n1cnc2cc(NS(=O)(=O)Cc3ccccc3Cl)ccc21", "note": "(racemic)", "values": [{"measurement": "EC50", "setting": "[1]", "result": 49, "unit": "nM"}, {"measurement": "EC50", "setting": "[10]", "result": 809, "unit": "nM"}]}]}
